≈ marks a conversion by molar mass, not a printed value. Calls of active or inactive are those of the source. The calls are words filed in the database; no cut-off is given here.
Tests used:
Cryptococcus neoformans [1] = experiment: Antifungal activity against Cryptococcus neoformans; assay type: functional
In short: (§1)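 In vitro MIC determination by standard agar method, cited from earlier work; fungal strains tested were Candida albicans, Fusarium oxysporum, Aspergillus flavus, Aspergillus niger and Cryptococcus neoformans, with miconazole and fluconazole run as reference standards.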

Fusarium oxysporum [2] = experiment: Antifungal activity against Fusarium oxysporum; assay type: functional; in short: as §1
Candida albicans = experiment: Antifungal activity against Candida albicans; assay type: functional; in short: as §1
Aspergillus flavus [3] = experiment: Antifungal activity against Aspergillus flavus; assay type: functional; in short: as §1
Aspergillus niger [4] = experiment: Antifungal activity against Aspergillus niger; assay type: functional; in short: as §1
Cryptococcus neoformans [5] = experiment: Antifungal activity against Cryptococcus neoformans up to 200 ug/ml; assay type: functional, organism-based; in short: as §1
Aspergillus niger [6] = experiment: Antifungal activity against Aspergillus niger up to 200 ug/ml; assay type: functional, organism-based; in short: as §1
Fusarium oxysporum [7] = experiment: Antifungal activity against Fusarium oxysporum up to 200 ug/ml; assay type: functional, organism-based; in short: as §1
Aspergillus flavus [8] = experiment: Antifungal activity against Aspergillus flavus up to 200 ug/ml; assay type: functional, organism-based; in short: as §1

**Q.** For `CCN1CCC(n2cc(-c3noc(-c4ccc(Cl)cc4)n3)nn2)CC1`, which MIC (Cryptococcus neoformans [1]) is on record?
**A.** 100 µg/mL (≈ 279 µM)

**Q.** And the MIC (Fusarium oxysporum [2])?
**A.** 80 µg/mL (≈ 223 µM)

**Q.** And the MIC (Candida albicans)?
**A.** 70 µg/mL (≈ 195 µM)

**Q.** What about the MIC (Aspergillus flavus [3]) of the same compound?
**A.** 35 µg/mL (≈ 97.5 µM)

**Q.** And the MIC (Aspergillus niger [4])?
**A.** 40 µg/mL (≈ 111 µM)

**Q.** Which results are given for `CS(=O)(=O)N1CCC(n2cc(-c3noc(-c4ccc(Cl)cc4)n3)nn2)CC1`?
**A.** MIC (Cryptococcus neoformans [1]): 40 µg/mL (≈ 97.8 µM); MIC (Fusarium oxysporum [2]): 35 µg/mL (≈ 85.6 µM); MIC (Candida albicans): 30 µg/mL (≈ 73.4 µM); MIC (Aspergillus flavus [3]): 15 µg/mL (≈ 36.7 µM); MIC (Aspergillus niger [4]): 15 µg/mL (≈ 36.7 µM)

**Q.** Which MIC (Cryptococcus neoformans [1]) does the source give for `O=C(c1ccc(Cl)cc1)N1CCC(n2cc(-c3noc(-c4ccccc4)n3)nn2)CC1` here?
**A.** 45 µg/mL (≈ 103 µM)

**Q.** And the MIC (Fusarium oxysporum [2])?
**A.** 40 µg/mL (≈ 92 µM)

**Q.** What about the MIC (Candida albicans) of the same compound?
**A.** 45 µg/mL (≈ 103 µM)

**Q.** What about the MIC (Aspergillus flavus [3]) of the same compound?
**A.** 40 µg/mL (≈ 92 µM)

**Q.** What about the MIC (Aspergillus niger [4]) of the same compound?
**A.** 42.5 µg/mL (≈ 97.7 µM)

**Q.** Which results are given for `CN1CCC(n2cc(-c3noc(-c4ccccc4)n3)nn2)CC1`?
**A.** MIC (Fusarium oxysporum [2]): 60 µg/mL (≈ 193 µM); Activity (Cryptococcus neoformans [5]): inactive; MIC (Candida albicans): 50 µg/mL (≈ 161 µM); MIC (Aspergillus flavus [3]): 30 µg/mL (≈ 96.7 µM); Activity (Aspergillus niger [6]): inactive

**Q.** `c1ccc(-c2nc(-c3cn(C4CCNCC4)nn3)no2)cc1` was tested. Which MIC (Cryptococcus neoformans [1]) did it give?
**A.** 90 µg/mL (≈ 304 µM)

**Q.** And the MIC (Fusarium oxysporum [2])?
**A.** 100 µg/mL (≈ 337 µM)

**Q.** What about the MIC (Candida albicans) of the same compound?
**A.** 60 µg/mL (≈ 202 µM)

**Q.** And the MIC (Aspergillus flavus [3])?
**A.** 50 µg/mL (≈ 169 µM)

**Q.** What about the MIC (Aspergillus niger [4]) of the same compound?
**A.** 100 µg/mL (≈ 337 µM)

**Q.** Which MIC (Cryptococcus neoformans [1]) does the source give for `c1ccc(CN2CCC(n3cc(-c4noc(-c5ccccc5)n4)nn3)CC2)cc1` here?
**A.** 70 µg/mL (≈ 181 µM)

**Q.** And the MIC (Fusarium oxysporum [2])?
**A.** 65 µg/mL (≈ 168 µM)

**Q.** What about the MIC (Candida albicans) of the same compound?
**A.** 50 µg/mL (≈ 129 µM)

**Q.** And the MIC (Aspergillus flavus [3])?
**A.** 50 µg/mL (≈ 129 µM)

**Q.** What about the MIC (Aspergillus niger [4]) of the same compound?
**A.** 150 µg/mL (≈ 388 µM)

**Q.** For `O=C(c1ccccc1)N1CCC(n2cc(-c3noc(-c4ccc(Cl)cc4)n3)nn2)CC1`, which MIC (Cryptococcus neoformans [1]) is on record?
**A.** 100 µg/mL (≈ 230 µM)

**Q.** And the MIC (Fusarium oxysporum [2])?
**A.** 85 µg/mL (≈ 195 µM)

**Q.** What about the MIC (Candida albicans) of the same compound?
**A.** 75 µg/mL (≈ 172 µM)

**Q.** And the MIC (Aspergillus flavus [3])?
**A.** 65 µg/mL (≈ 149 µM)

**Q.** And the Activity (Aspergillus niger [6])?
**A.** inactive

**Q.** For `Clc1ccc(COC(Cn2ccnc2)c2ccc(Cl)cc2Cl)c(Cl)c1` (stereo not given) [MICONAZOLE], which MIC (Cryptococcus neoformans [1]) is on record?
**A.** 25 µg/mL (≈ 60.1 µM)

**Q.** And the MIC (Fusarium oxysporum [2])?
**A.** 25 µg/mL (≈ 60.1 µM)

**Q.** What about the MIC (Candida albicans) of the same compound?
**A.** 25 µg/mL (≈ 60.1 µM)

**Q.** And the MIC (Aspergillus flavus [3])?
**A.** 12.5 µg/mL (≈ 30 µM)

**Q.** And the MIC (Aspergillus niger [4])?
**A.** 12.5 µg/mL (≈ 30 µM)

**Q.** What does the source list for `CCC(=O)N1CCC(n2cc(-c3noc(-c4ccccc4)n3)nn2)CC1`?
**A.** MIC (Fusarium oxysporum [2]): 60 µg/mL (≈ 170 µM); Activity (Cryptococcus neoformans [5]): inactive; MIC (Candida albicans): 50 µg/mL (≈ 142 µM); MIC (Aspergillus flavus [3]): 30 µg/mL (≈ 85.1 µM); Activity (Aspergillus niger [6]): inactive

**Q.** `CC(=O)N1CCC(n2cc(-c3noc(-c4ccc(Cl)cc4)n3)nn2)CC1` was tested. Which MIC (Fusarium oxysporum [2]) did it give?
**A.** 30 µg/mL (≈ 80.5 µM)

**Q.** And the Activity (Cryptococcus neoformans [5])?
**A.** inactive

**Q.** What about the MIC (Candida albicans) of the same compound?
**A.** 40 µg/mL (≈ 107 µM)

**Q.** And the MIC (Aspergillus flavus [3])?
**A.** 150 µg/mL (≈ 402 µM)

**Q.** What about the MIC (Aspergillus niger [4]) of the same compound?
**A.** 70 µg/mL (≈ 188 µM)

**Q.** For `CC(C)(C)OC(=O)N1CCC(n2cc(-c3noc(-c4ccccc4)n3)nn2)CC1`, which MIC (Cryptococcus neoformans [1]) is on record?
**A.** 120 µg/mL (≈ 303 µM)

**Q.** What about the MIC (Candida albicans) of the same compound?
**A.** 80 µg/mL (≈ 202 µM)

**Q.** And the MIC (Aspergillus flavus [3])?
**A.** 85 µg/mL (≈ 214 µM)

**Q.** What about the MIC (Aspergillus niger [4]) of the same compound?
**A.** 100 µg/mL (≈ 252 µM)

**Q.** And the Activity (Fusarium oxysporum [7])?
**A.** inactive

**Q.** What does the source list for `OC(Cn1cncn1)(Cn1cncn1)c1ccc(F)cc1F` [FLUCONAZOLE]?
**A.** MIC (Cryptococcus neoformans [1]): 5 µg/mL (≈ 16.3 µM); MIC (Fusarium oxysporum [2]): 5 µg/mL (≈ 16.3 µM); MIC (Candida albicans): 5 µg/mL (≈ 16.3 µM); MIC (Aspergillus flavus [3]): 5 µg/mL (≈ 16.3 µM); MIC (Aspergillus niger [4]): 10 µg/mL (≈ 32.7 µM)

**Q.** Which MIC (Cryptococcus neoformans [1]) does the source give for `CCCC(=O)N1CCC(n2cc(-c3noc(-c4ccccc4)n3)nn2)CC1` here?
**A.** 150 µg/mL (≈ 409 µM)

**Q.** And the MIC (Fusarium oxysporum [2])?
**A.** 100 µg/mL (≈ 273 µM)

**Q.** What about the MIC (Candida albicans) of the same compound?
**A.** 90 µg/mL (≈ 246 µM)

**Q.** And the MIC (Aspergillus flavus [3])?
**A.** 35 µg/mL (≈ 95.5 µM)

**Q.** And the MIC (Aspergillus niger [4])?
**A.** 47.5 µg/mL (≈ 130 µM)

**Q.** Which MIC (Cryptococcus neoformans [1]) does the source give for `O=C(c1ccccc1)N1CCC(n2cc(-c3noc(-c4ccccc4)n3)nn2)CC1` here?
**A.** 100 µg/mL (≈ 250 µM)

**Q.** And the MIC (Candida albicans)?
**A.** 90 µg/mL (≈ 225 µM)

**Q.** And the MIC (Aspergillus flavus [3])?
**A.** 65 µg/mL (≈ 162 µM)

**Q.** And the Activity (Aspergillus niger [6])?
**A.** inactive

**Q.** And the Activity (Fusarium oxysporum [7])?
**A.** inactive

**Q.** How did the MIC (Fusarium oxysporum [2]) turn out when `CN1CCC(n2cc(-c3noc(-c4ccc(Cl)cc4)n3)nn2)CC1` was run?
**A.** 50 µg/mL (≈ 145 µM)

**Q.** And the Activity (Cryptococcus neoformans [5])?
**A.** inactive

**Q.** And the MIC (Candida albicans)?
**A.** 35 µg/mL (≈ 102 µM)

**Q.** What about the MIC (Aspergillus flavus [3]) of the same compound?
**A.** 15 µg/mL (≈ 43.5 µM)

**Q.** What about the MIC (Aspergillus niger [4]) of the same compound?
**A.** 15 µg/mL (≈ 43.5 µM)

**Q.** Which MIC (Cryptococcus neoformans [1]) does the source give for `CS(=O)(=O)N1CCC(n2cc(-c3noc(-c4ccccc4)n3)nn2)CC1` here?
**A.** 25 µg/mL (≈ 66.8 µM)

**Q.** What about the MIC (Fusarium oxysporum [2]) of the same compound?
**A.** 30 µg/mL (≈ 80.1 µM)

**Q.** And the MIC (Candida albicans)?
**A.** 50 µg/mL (≈ 134 µM)

**Q.** And the MIC (Aspergillus flavus [3])?
**A.** 40 µg/mL (≈ 107 µM)

**Q.** What about the MIC (Aspergillus niger [4]) of the same compound?
**A.** 40 µg/mL (≈ 107 µM)

**Q.** `CC(=O)N1CCC(n2cc(-c3noc(-c4ccccc4)n3)nn2)CC1` was tested. Which MIC (Fusarium oxysporum [2]) did it give?
**A.** 35 µg/mL (≈ 103 µM)

**Q.** What about the Activity (Aspergillus flavus [8]) of the same compound?
**A.** inactive

**Q.** What about the Activity (Cryptococcus neoformans [5]) of the same compound?
**A.** inactive

**Q.** And the MIC (Candida albicans)?
**A.** 35 µg/mL (≈ 103 µM)

**Q.** What about the MIC (Aspergillus niger [4]) of the same compound?
**A.** 95 µg/mL (≈ 281 µM)

**Q.** Which MIC (Cryptococcus neoformans [1]) does the source give for `Cc1ccc(S(=O)(=O)N2CCC(n3cc(-c4noc(-c5ccccc5)n4)nn3)CC2)cc1` here?
**A.** 40 µg/mL (≈ 88.8 µM)

**Q.** And the MIC (Fusarium oxysporum [2])?
**A.** 70 µg/mL (≈ 155 µM)

**Q.** What about the MIC (Candida albicans) of the same compound?
**A.** 60 µg/mL (≈ 133 µM)

**Q.** What about the MIC (Aspergillus flavus [3]) of the same compound?
**A.** 45 µg/mL (≈ 99.9 µM)

**Q.** What about the MIC (Aspergillus niger [4]) of the same compound?
**A.** 37.5 µg/mL (≈ 83.2 µM)

**Q.** `CCC(=O)N1CCC(n2cc(-c3noc(-c4ccc(Cl)cc4)n3)nn2)CC1` was tested. Which MIC (Fusarium oxysporum [2]) did it give?
**A.** 40 µg/mL (≈ 103 µM)

**Q.** And the Activity (Cryptococcus neoformans [5])?
**A.** inactive

**Q.** What about the MIC (Candida albicans) of the same compound?
**A.** 35 µg/mL (≈ 90.5 µM)

**Q.** And the MIC (Aspergillus flavus [3])?
**A.** 30 µg/mL (≈ 77.6 µM)

**Q.** What about the MIC (Aspergillus niger [4]) of the same compound?
**A.** 100 µg/mL (≈ 259 µM)

**Q.** Which results are given for `CCN1CCC(n2cc(-c3noc(-c4ccccc4)n3)nn2)CC1`?
**A.** MIC (Cryptococcus neoformans [1]): 150 µg/mL (≈ 462 µM); MIC (Fusarium oxysporum [2]): 100 µg/mL (≈ 308 µM); MIC (Candida albicans): 90 µg/mL (≈ 277 µM); MIC (Aspergillus flavus [3]): 35 µg/mL (≈ 108 µM); MIC (Aspergillus niger [4]): 47.5 µg/mL (≈ 146 µM)

— ChEMBL document CHEMBL1759954, “Synthesis of some novel 3-(1-(1-substitutedpiperidin-4-yl)-1H-1,2,3-triazol-4-yl)-5-substituted phenyl-1,2,4-oxadiazoles as antifungal agents” (2011)
